According to ChEMBL document CHEMBL4196040, “Discovery of carbazole carboxamides as novel RORγt inverse agonists” (Eur J Med Chem, 2018):
pIC50: −log10 of the molar value.

Experiments:
[1] = molecular target: T1, Nuclear receptor ROR-gamma (Homo sapiens, UniProt P51449); assay: Inverse agonist activity at APC-labeled RORgammat LBD (unknown origin) assessed as inhibition of N-(2-chloro-6-fluorobenzyl)-N-((20-methoxy-[1,10-biphenyl]-4-yl)methyl)benzenesulfonamide -induced co-activator europium-labeled SRC1 peptide recruitment after 1 hr by LANCE-FRET assay; settings: for pIC50: read-out: IC50
T1 sequence (P51449 whole entry): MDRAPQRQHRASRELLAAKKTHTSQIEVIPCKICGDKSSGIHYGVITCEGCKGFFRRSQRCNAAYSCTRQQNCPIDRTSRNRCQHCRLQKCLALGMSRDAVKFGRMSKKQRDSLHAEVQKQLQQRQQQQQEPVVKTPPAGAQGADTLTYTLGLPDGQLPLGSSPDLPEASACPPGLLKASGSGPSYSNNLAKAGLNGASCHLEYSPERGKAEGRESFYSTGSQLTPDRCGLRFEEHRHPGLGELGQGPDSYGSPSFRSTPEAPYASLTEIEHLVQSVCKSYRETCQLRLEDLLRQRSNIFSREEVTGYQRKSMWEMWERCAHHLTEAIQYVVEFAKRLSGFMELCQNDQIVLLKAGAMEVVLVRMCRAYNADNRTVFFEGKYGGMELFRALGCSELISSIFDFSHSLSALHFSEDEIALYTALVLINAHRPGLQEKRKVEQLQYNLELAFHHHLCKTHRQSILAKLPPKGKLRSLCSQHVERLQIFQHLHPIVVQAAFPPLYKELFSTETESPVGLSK

[2] = Intrinsic clearance in mouse liver microsomes; assay type: ADME, microsome
[3] = Inhibition of mouse splenocytes-derived CD4+ Th17 cell differentiation assessed as reduction in IL-17 production at 0.3 uM by flow cytometry relative to control; assay type: functional
Procedure, shortened: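 CD4+ T cells were taken from mouse splenocytes by negative selection and skewed to Th17 over 4 days with anti-CD3 0.25 μg/mL, anti-CD28 1 μg/mL, anti-IFN-γ and anti-IL-4 2 μg/mL each, TGF-β 5 ng/mL and IL-6 20 ng/mL. Compound or DMSO was added on day 0. IL-17+ CD4+ cells were measured by intracellular staining and flow cytometry.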

[4] = molecular target: T2, Nuclear receptor ROR-gamma (Homo sapiens) (UniProt P51449); assay: Agonist activity at APC-labeled RORgammat LBD (unknown origin) assessed as co-activator europium-labeled SRC1 peptide recruitment after 1 hr by LANCE-FRET assay relative to control
T2 sequence (whole entry): T1 sequence (P51449 whole entry)

SMILES	pIC50 [1]	also measured
CCn1c2c(c3cc(C(=O)NCc4ccc(S(=O)(=O)CC)cc4)ccc31)CCCC2	6.37	–
CCn1c2ccc(C)cc2c2cc(C(=O)NCc3ccc(S(=O)(=O)CC)cc3)ccc21	7.32	CLint [2]: 0.368 mL/min/g; inhibition at 0.3 µM [3]: 43.6%
CCn1c2c(c3cc(C(=O)NCc4ccc(S(=O)(=O)CC)cc4)ccc31)CCC2	5.88	–
CCCn1c2ccccc2c2cc(C(=O)NCc3ccc(S(=O)(=O)CC)cc3)ccc21	6.86	–
CCS(=O)(=O)c1ccc(CNC(=O)c2ccc3c(c2)c2ccccc2n3C(C)C)cc1	6.45	–
CCS(=O)(=O)c1ccc(CNC(=O)c2ccc3c(c2)c2ccccc2n3CC(C)C)cc1	7.16	–
CCS(=O)(=O)c1ccc(CNC(=O)c2ccc3c(c2)c2ccccc2n3CC2CCCCC2)cc1	7.47	Emax [4]: 54%
CCn1c2ccccc2c2cc(NC(=O)Cc3ccc(S(=O)(=O)CC)cc3)ccc21	6.77	–
CCn1ccc2cc(C(=O)NCc3ccc(S(=O)(=O)CC)cc3)ccc21	5.29	–
CCS(=O)(=O)c1ccc(CNC(=O)c2ccc3[nH]c4ccccc4c3c2)cc1	5.27	–
CCn1c2ccccc2c2cc(C(=O)NCC(C)NC(=O)Cc3ccc(S(=O)(=O)CC)cc3)ccc21 (centres undefined)	–	IC50 [1]: Not Active
CCn1c2ccc(C(=O)NCc3ccc(S(=O)(=O)CC)cc3)cc2c2ncccc21	5.52	–
CCS(=O)(=O)c1ccc(CNC(=O)c2ccc3c(c2)c2ccccc2n3CC2CC2)cc1	7.09	–
CCn1c(C)c(C)c2cc(C(=O)NCc3ccc(S(=O)(=O)CC)cc3)ccc21	6.04	–
CCn1c2ccccc2c2cc(NC(=O)CNC(=O)Cc3ccc(S(=O)(=O)CC)cc3)ccc21	5.12	–
CCS(=O)(=O)c1ccc(CNC(=O)c2ccc3c(c2)c2ccccc2n3CC2CCC2)cc1	7.26	–
CCn1c2ccccc2c2cc(C(=O)NCc3ccc(S(=O)(=O)CC)cn3)ccc21	5.91	–

Second part, led by results:

pIC50 [1]	SMILES	also measured
6.25	CCS(=O)(=O)c1ccc(CNC(=O)c2ccc3c(c2)c2ccccc2n3C)cc1	–
6.78	CCn1c2ccccc2c2cc(C(=O)NCc3ccc(S(=O)(=O)CC)cc3)ccc21	CLint [2]: 0.305 mL/min/g; inhibition at 0.3 µM [3]: 40%
5.84	CCCS(=O)(=O)c1ccc(CNC(=O)c2ccc3c(c2)c2ccccc2n3CC)cc1	–
6.81	CCn1c2ccc(F)cc2c2cc(C(=O)NCc3ccc(S(=O)(=O)CC)cc3)ccc21	CLint [2]: 0.348 mL/min/g; inhibition at 0.3 µM [3]: 45.9%
6.50	CCn1c2ccccc2c2cc(C(=O)NCc3ccc(S(=O)(=O)NC)cc3)ccc21	–
7.23	CCn1c2ccc(Cl)cc2c2cc(C(=O)NCc3ccc(S(=O)(=O)CC)cc3)ccc21	CLint [2]: 0.197 mL/min/g; inhibition at 0.3 µM [3]: 58.8%
5.96	CCn1c2ccccc2c2cc(C(=O)NCc3ccc(S(C)(=O)=O)cc3)ccc21	–
4.79	CCn1c2ccccc2c2cc(NC(=O)NCc3ccc(S(=O)(=O)CC)cc3)ccc21	–
